Experimental data as given in PMC4600222 (Chemmedchem, 2015).

Experiments:
[1] = tested on: CVB3 Nancy; assay: Mechanism of action, modified plaque reduction assay; assay type: cell-based, coxsackievirus B3; details: 0.5 and 1 μM
[2] = tested on: CYP1A, CYP2B6, CYP2C8, CYP2C9, CYP2C19, CYP2D6, and CYP3A; assay: Inhibition of cytochrome P450 isoforms; assay type: in vitro ADME
[3] = tested on: CVB3 97927 (I1092); assay: CPE inhibition in HeLa cells, CVB3 97927; assay type: cell-based, coxsackievirus B3; details: Enterovirus B, read-out: IC50, cytopathic effect of CVB3 97927
[4] = Subacute; assay type: in vivo; details: 12.5, 50 and 200 mg kg^−1, 30 days, male BALB/c mice; acute >3 g kg^−1
[5] = Acute toxicity in mice; assay type: in vivo; details: no indications of adverse effects
[6] = molecular target: K+ channel (hERG) (Homo sapiens, UniProt Q12809); assay: QT prolongation K+ channel
[7] = tested on: CVB3 Nancy wildtype; assay: Plaque reduction assay in HeLa cells, CVB3 Nancy wildtype; assay type: cell-based, coxsackievirus B3; details: Enterovirus B, read-out: IC50 plaque inhibition, CVB3 Nancy wildtype
Method in brief: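 Plaque reduction assay in HeLa cells on wild-type CVB3 Nancy and on compound-resistant variants. The variants were isolated from wild-type pools under 1 μg mL−1 (2.7 μm) test compound, and their amino acid substitutions were identified by genetic characterization. IC50 is taken from plaque inhibition. Means and/or SD come from at least three assays.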

[8] = tested on: CYP1A2, CYP2B6, and CYP3A4; assay: Induction of cytochrome P450 isoforms; assay type: in vitro ADME
[9] = tested on: 46 RV serotypes and 14 EV strains; assay: CPE inhibition assays in HeLa cells, panel of 60 RV and EV strains; assay type: cell-based, rhinovirus, enterovirus
[10] = Plasma stability; assay type: in vitro ADME
[11] = tested on: CVB3 31-1-93; assay: CVB3-induced chronic myocarditis in NMRI mice; assay type: in vivo; details: 100 mg kg^−1 orally twice daily for 7 days
[12] = Metabolic stability; assay type: in vitro ADME
[13] = tested on: CVB3 Nancy (L1092); assay: CPE inhibition in HeLa cells, CVB3 Nancy; assay type: cell-based, coxsackievirus B3; details: Enterovirus B, read-out: IC50, cytopathic effect of CVB3 Nancy
[14] = Pharmacokinetics in mice after intragastric administration; assay type: in vivo

Sequence of K+ channel (hERG) (Q12809 whole entry): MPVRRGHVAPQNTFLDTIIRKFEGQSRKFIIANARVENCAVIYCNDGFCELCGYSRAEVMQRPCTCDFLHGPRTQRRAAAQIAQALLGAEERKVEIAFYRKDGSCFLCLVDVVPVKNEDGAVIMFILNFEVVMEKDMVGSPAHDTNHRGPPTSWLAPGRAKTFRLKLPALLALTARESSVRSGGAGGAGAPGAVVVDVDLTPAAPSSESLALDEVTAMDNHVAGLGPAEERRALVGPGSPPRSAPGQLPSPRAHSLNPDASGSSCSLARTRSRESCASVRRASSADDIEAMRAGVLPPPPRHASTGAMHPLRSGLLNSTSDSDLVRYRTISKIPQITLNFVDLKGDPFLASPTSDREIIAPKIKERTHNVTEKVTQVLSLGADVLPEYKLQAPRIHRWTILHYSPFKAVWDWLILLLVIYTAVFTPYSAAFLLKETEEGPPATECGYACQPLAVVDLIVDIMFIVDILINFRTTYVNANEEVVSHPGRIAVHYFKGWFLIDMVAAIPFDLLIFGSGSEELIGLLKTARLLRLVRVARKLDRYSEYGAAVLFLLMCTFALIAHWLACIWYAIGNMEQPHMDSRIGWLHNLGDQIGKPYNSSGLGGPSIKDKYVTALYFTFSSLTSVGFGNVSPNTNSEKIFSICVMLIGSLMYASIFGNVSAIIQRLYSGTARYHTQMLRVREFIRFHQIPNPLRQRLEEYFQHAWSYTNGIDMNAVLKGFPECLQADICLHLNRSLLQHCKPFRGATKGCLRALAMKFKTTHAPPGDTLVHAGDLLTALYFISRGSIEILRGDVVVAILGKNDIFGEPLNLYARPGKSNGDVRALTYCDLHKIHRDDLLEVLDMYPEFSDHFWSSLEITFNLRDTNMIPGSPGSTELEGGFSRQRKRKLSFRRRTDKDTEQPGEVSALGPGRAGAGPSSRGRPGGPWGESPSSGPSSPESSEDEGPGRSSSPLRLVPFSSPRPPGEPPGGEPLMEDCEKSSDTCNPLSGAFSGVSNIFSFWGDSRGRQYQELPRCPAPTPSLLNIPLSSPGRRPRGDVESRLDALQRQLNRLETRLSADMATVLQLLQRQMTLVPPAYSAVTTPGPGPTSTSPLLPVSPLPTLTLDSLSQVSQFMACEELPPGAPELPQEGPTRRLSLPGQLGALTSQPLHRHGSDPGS

Nc1nc(-c2ccccc2)nc2[nH]nc(Nc3ccc(C(F)(F)F)cc3)c12 [Compound 36, 3-(4-trifluoromethylphenyl)amino-6-phenylpyrazolo[3,4-d]pyrimidine-4-amine]
effect on virus infectivity, incubation with cell-free virus ([1]; 1 h at 37 °C, then diluted 1:10^6): strong loss of virus infectivity
effect on virus-induced plaque formation, pretreatment of cells ([1]; cells pretreated prior to virus inoculation): no effect
Inhibition of CYP1A, CYP2B6, CYP2C8, CYP2C9, CYP2C19, CYP2D6, and CYP3A [2]: neither an inducer nor an inhibitor
IC50 [3]: 1.05 µM
acute and chronic toxicological studies, overall finding [4]: no indications of adverse anatomical, behavioral or physiological effects
Acute toxicity [5]: > 3 g/kg
QT prolongation K+ channel (hERG) [6]: low
IC50 [7]: 0.16 ± 0.03 µM
Induction of CYP1A2, CYP2B6, and CYP3A4 [8]: neither an inducer nor an inhibitor
IC50 ([9]; Enterovirus, HeLa, read-out: IC50 values for high-level pleconaril-resistant viruses): 0.04 to 0.64 µM
strains inhibited ([9]; of the 60 strains tested, CPE inhibition, HeLa cells): 52
Plasma stability (human), remaining (%) [10]: 100%
antiviral effect, treatment started 3 h prior to or 1 and 3 days p. i. [11]: strong antiviral effect
therapeutic effect, treatment started 7 days p. i. ([11]; start 7 days p. i., results not shown): No therapeutic effect
Metabolic stability (human liver microsomes), remaining % [12]: 100%
IC50 [13]: 0.16 µM
Cl ([14]; mice, 100 mg/kg intragastric): 10.42 mL·h/kg
AUC ([14]; mouse, plasma, po, 100 mg/kg): 9600 ng·h/mL
AUC(0-t) ([14]; mouse, plasma, po, 100 mg/kg): 6420 ng·h/mL
MRT ([14]; mouse, plasma, po, 100 mg/kg): 3.54 h
Tmax ([14]; mouse, plasma, po, 100 mg/kg): 3 h
half-life ([14]; mouse, plasma, po, 100 mg/kg): 3.5 h
k el ([14]; mouse, plasma, po, 100 mg/kg): 5e-05 s⁻¹
